UPR CHOP act: apoptotic UPR (CHOP) activation. AID 449763. CHO-CHOP luciferase reporter, luminescence; percent of tunicamycin response over DMSO baseline. activation, % at 10 µM. 330,000 compounds, 0.34% hits;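 active = at 10 µM dose, activation of 40% or more, normalized to positive control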;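 also: 100% = tunicamycin at 10 µg/mL and 0% = DMSO alone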
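System: CHO CHOP reporter cells. Amount: 500 cells per well. Buffer or medium: F12 medium, 10% FBS. Compound dosing: one dose, 10 µM in 0.5% DMSO. Incubation: 6 h compound exposure at 37 °C after overnight seeding. Technique: Steady-Glo luciferase luminescence. Benchmarks: tunicamycin and DMSO controls.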
aDG glyco act: alpha-DG glycosylation activation. AID 624168. 360,000 compounds, 0.22% hits. Pro5-aDG cells, alpha-DG glycosylation AlphaScreen (IIH6); 0% Pro5, 100% B10-LARGE cell signal. activation, % at 10 µM;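 active = activation of at least 8% versus controls, or a plate z-score of at least 8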;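 also: Pro5 are CHO cells carrying HIG-tagged alpha-DG that lacks glycosylation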
MPTP block: blocks calcium-induced mitochondrial swelling. isolated mouse mitochondria, Ca2+ swelling absorbance, 30 min. inhibition, % at 10 µM. 360,000 compounds, 1.4% hits. AID 602449;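 active = inhibition of 50% or more, scaled per plate between neutral and stimulator controls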;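 also: 0% = DMSO wells given calcium and 100% = 1 mM EGTA wells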
XBP1 UPR activ: adaptive UPR (XBP1) activation. CHO-XBP1 luciferase reporter, IRE1-XBP1 UPR activation, luminescence; percent of tunicamycin response, DMSO as zero. activation, % at 20 µM. 330,000 compounds, 0.33% hits;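 active = versus positive control, 20 µM dose yields 30% or more activation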;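 also: 100% = tunicamycin at 10 µg/mL and 0% = DMSO only wells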
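Assay system: IRE1-XBP1 luciferase reporter CHO line. Input: 1000 cells/well. Buffer or medium: F12 with 10% serum. Doses: 20 µM, 1% DMSO. Times: overnight seeding at 37 °C, 6 h compound treatment at 37 °C. Technique: Steady-Glo luciferase glow luminescence, 10 min after reagent addition.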
NR3A LBD binder: modulates the human NR3A ligand-binding domain | NR3A LBD differential scanning fluorimetry, Tm shift; 0% = protein alone, 100% = glycine-bound protein | 340,000 compounds, 2.5% hits | Tm shift relative to glycine control, % at 25 µM;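 active = melting temperature shift of at least 10% of the positive control shift, at one fixed dose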
CHOP inhibitor: CHOP inhibition in unfolded protein response; 220,000 compounds, 3.8% hits; CHO-K1 CHOP-promoter luciferase, tunicamycin-induced, 15-18 h; inhibition, % at 10 µM; AID 2732;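 active = compounds that reduced the stress-induced luciferase reporter signal by more than about 70% of percent inhibition, limit read from the data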;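 also: 0% = tunicamycin plus vehicle and 100% = wells without tunicamycin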
Active calls of the source: *; . = no result shown. A selection: hits, their analogues and other compounds. The true share with any hit is near 5.6%.

SMILES	UPR CHOP act	aDG glyco act	MPTP block	XBP1 UPR activ	NR3A LBD binder	CHOP inhibitor
O=C(COC(=O)c1cccc(O)c1)Nc1ccc(Cl)cc1C(=O)c1ccccc1	-1	0	3	2	9	80*
CCCNC(=O)c1c(N)n(Cc2ccco2)c2nc3ccccc3nc12	1	.	.	0	-10	83*
COc1ccc(OC(=O)N(C)C[C@@H]2OCc3cnnn3CCCC(=O)N([C@H](C)CO)C[C@@H]2C)cc1	.	1	-1	.	.	.
CCOc1cc2c(cc1OCC)-n1cccc1C(c1cccc(F)c1F)NC2 (stereo not drawn)	1	0	0	0	10*	.
O=C(O)C(Br)CBr (stereo not drawn)	-2	0	-1	-2	2	.
CCS(=O)(=O)Nc1cccc(C(=C2CCCCC2)c2cnc[nH]2)c1	-3	0	-2	-5	-1	-20
CC(C)CNC(=O)c1c(N)n(Cc2ccco2)c2nc3ccccc3nc12	2	2	1	-1	-9	14
C[C@]12CCC(=O)C(O)=C1CC[C@@H]1[C@@H]2CC[C@]2(C)C(=O)CC[C@@H]12	-1	0	4	-6	12*	-5
O=C1C(=O)c2ccccc2-c2ccccc21	-5	0	3	-12	-1	107*
COc1cc2c(cc1/C=C/[N+](=O)[O-])OCO2	.	0	8	.	1	93*
O=c1[nH]c(=O)n(Cc2ccc(F)cc2)c(O)c1C=NCc1cccnc1	-1	0	-1	-3	-6	-34
OCCNc1c2c(nc3ccccc13)CCCC2	-1	1	1	-3	12*	-14
CC1Cc2cc3c(cc2C(c2ccc(N)cc2)=NN1)OCO3 (stereo not drawn)	.	.	.	.	.	-20
CCCNC(=O)c1c(N)n(Cc2ccc3c(c2)OCO3)c2nc3ccccc3nc12	0	2	0	9	21*	75*
Cc1nc(-c2ccc(-c3ccc(C(=O)N4CCc5cc6c(cc54)C4(CCN(C)CC4)CO6)cc3)c(C)c2)no1	.	.	.	.	.	17
CC1(C(=O)O)C2CCC(O2)C1(C)C(=O)O (stereo not drawn)	.	.	.	.	.	-4
CN1C(=O)C(c2ccc([N+](=O)[O-])cc2[N+](=O)[O-])C(=O)N(C)C1=O	-2	0	1	-7	10*	.
CCC1(c2ccccc2)C(=O)NC(=S)NC1=O	.	0	-1	.	11*	.
CCCCCn1c(=O)c(C(=O)Nc2nc(CC(=O)OCC)cs2)c(O)c2ccccc21	13	6	22	3	0	92*
CC(C)(C)n1cccc1/C=C1\C(=O)NC(=O)N(c2ccccc2)C1=O	1	0	-1	1	-6	-14
CN(N=O)c1cc(O)ccc1O	.	.	.	.	.	-12
Cc1cccc(OP(=O)(NCc2ccccc2)Oc2cccc(C)c2)c1	4	1	4	-2	17*	65
CCOC(=O)c1c(-n2c(C)cc(/C=C3\C(=O)NC(=O)N(C)C3=O)c2C)sc2c1CCCC2	1	0	15	-1	0	77*
C=CCNC(=S)Nc1ccc(OC(=O)Nc2ccc(Cl)c(Cl)c2)cc1	.	0	16	.	21*	22
O=[N+]([O-])c1nccn1CC(O)CN1CC1 (stereo not drawn)	.	0	-2	.	.	.
SMILES	UPR CHOP act	aDG glyco act	MPTP block	XBP1 UPR activ	NR3A LBD binder	CHOP inhibitor
CCCCCn1c(=O)c(C(=O)Nc2cnccn2)c(O)c2ccccc21	14	6	3	-2	-6	104*
CCC(C)N1C(=O)/C(=C\c2cc3c4c(c2)CCCN4CCC3)C(=O)NC1=S (stereo not drawn)	25	0	18	-4	-17	-62
O=c1c2ccccc2[se]n1-c1ccccc1	1	0	-1	-10	32*	35
N=Cc1c(O)n(-c2ccc(C34CC5CC(CC(C5)C3)C4)cc2)c(=O)[nH]c1=O	0	0	-1	0	-9	81*
C[C@]12CC[C@@H](O)CC1=CC(=O)C1C2CC[C@]2(C)C(=O)CCC12 (stereo partly drawn)	-2	0	0	-4	11*	.
CCC1(c2ccccc2)C(=O)NC(=O)NC1=O	-1	0	1	-1	0	.
CC(C)c1ccc(N=Cc2c(O)n(C3CC3)c(=S)[nH]c2=O)cc1	6	0	2	1	-2	84*
C[C@]12CCC3[C@@H](CC[C@@H]4C[C@H](O)CC[C@]34C)[C@@H]1CCC2=O (stereo partly drawn)	2	0	1	6	-1	.
NCC(CP(=O)(O)O)c1ccc(Cl)cc1 (stereo not drawn)	.	.	.	.	.	-6
CO[C@H]1C=C2CCN(C)[C@H]2C2c3cc4c(cc3C(=O)O[C@@H]21)OCO4 (stereo partly drawn)	0	0	0	-10	0	.
COC(=O)C1=C(c2cccc(C#N)c2)C[C@@H]2CC[C@H]1N2C(=O)NCCOc1ccc(OC)cc1	1	0	-2	2	-1	.
CCCCCn1c(=O)c(C(=O)Nc2ccccc2S(N)(=O)=O)c(O)c2ccccc21	18	2	-3	1	-1	82*
O=C(O)CCn1cc(C=C2C(=O)NC(=O)NC2=O)c(-c2cc3ccccc3oc2=O)n1	-1	0	-2	0	-2	4
NC(N)=NOCC[C@H](N)C(=O)O	.	.	.	.	.	-22
C[C@H](CO)N1C[C@H](C)[C@@H](CN(C)C(=O)Oc2ccc3ccccc3c2)OCc2cnnn2CCCC1=O	.	0	0	.	.	.
CCC(C)N1C(=O)/C(=C\c2ccc(N3CCCCCC3)cc2)C(=O)NC1=S (stereo not drawn)	23	0	-19	1	4	71*
Nc1ncnc2c1ncn2[C@@H]1O[C@H](COP(=O)(O)CP(=O)(O)OP(=O)(O)O)[C@H](O)C1O (stereo partly drawn)	.	.	.	.	.	15
COc1cccc(-c2sc3ccccc3c2-c2ccc(OCCN3CCOCC3)cc2)c1	-1	0	1	-2	15*	.
C[C@@H]1O[C@H](C[N+](C)(C)C)CS1	.	.	.	.	.	-9
Cc1sc2c(c1C)C(c1ccc(C(C)(C)C)cc1)=NCC(=O)N2CC(=O)Nc1nccs1	1	0	11	-1	-5	84*
